From PubChem BioAssay AID602190 (Broad Institute, 2012)
Records with an inconclusive call do not appear. Activity calls are given as the source filed them.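 Rule for the calls: active = compound whose fitted half-maximal concentration, in every repeat run, is at most twice the top dose tested; inconclusive = repeat runs disagree, or a flat or poor curve fit; inactive = every repeat run called inactive.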

Test system: not listed separately
Experiment: C. albicans isolate growth inhibitors, no fluconazole added – CaCi-2 strain, plate reader, dry powder, dose response (AID 602190)
Conditions: C. albicans CaCi-2 growth, Alamar Blue fluorescence, 48 h; at 26 µM (top of the series)
Summary of the method: (§1)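 Material – Candida albicans strain CaCi-2, a fluconazole-resistant clinical isolate · Quantity – inoculum OD600 0.00015 · Dosing – test compounds in a dose-response series · Incubation – 48 h static exposure at 37 °C, 2 h Alamar Blue · Technique – Alamar Blue fluorescence · Measure – growth inhibition from lowered fluorescence · Control set – amphotericin 10 µM positive control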

| Structure (SMILES) | activity change, negative = inhibition |
| --- | --- |
| O=C(Nc1nc(-c2ccccn2)cs1)c1ccccc1 | 6.07% (inactive) |
| Cc1ccc(C(=O)Nc2nnc(-c3ccccc3)o2)cc1C | -9.38% (inactive) |
| NC(=O)c1cccc(C(=O)Nc2nc(-c3ccc4c(c3)CCCC4)cs2)c1 | 4.94% (inactive) |
| O=C(Nc1nc(-c2ccccc2)cs1)c1ccc(Br)s1 | -11.8% (inactive) |
| C=CCNC(=S)N/N=C(\C)c1ccccn1 | -68% (inactive) |
| Cc1ccc(-c2nc3c(Cl)cc(Cl)cc3c(=O)n2O)cc1 | -45% (inactive) |
| O=C(Nc1nc(-c2ccc3c(c2)CCCC3)cs1)c1ccccc1 | -18.1% (inactive) |

Test system: C. albicans CaCi-2 growth, Alamar Blue fluorescence, 48 h
Experiment: as above
Conditions: not given
Summary of the method: as §1

| Structure (SMILES) | AC50 |
| --- | --- |
| Cc1cc(C)n(-c2nc3ccccc3c(=O)n2OCC#N)n1 | 6.87 µM |
| O=C(Nc1nnc(-c2ccc3c(c2)CCCC3)o1)c1ccc(Cl)cc1Cl | 17.9 µM |
| Oc1c(C(c2ccc(Cl)cc2)N2CCCC2)ccc2cccnc12 (stereo unspecified) | 5.03 µM |
| O=C(Oc1c(Cl)cc(Cl)c2cccnc12)c1ccco1 | 0.708 µM |
| Oc1c(C(c2ccccc2Cl)N2CCCCC2)ccc2cccnc12 (stereo unspecified) | 8.88 µM |
| CCOC(=O)N1C(=O)C2(CCCCC2)N(c2ccc(C)cc2)C1=S | 4.29 µM |
| CN1CCN(C(c2ccc(C(F)(F)F)cc2)c2ccc3cccnc3c2O)CC1 (stereo unspecified) | 4.75 µM |
| O=C(Nc1nc(-c2ccccn2)cs1)c1ccc(Br)s1 | 5.53 µM |
| O=C(NNC(=S)Nc1ccc(Cl)c(Cl)c1)c1ccccn1 | 13 µM |
| Oc1c(CN2CCN(c3ccccc3)CC2)cc(Cl)c2cccnc12 | 2.72 µM |
| C/C(=N\NC(=O)c1cc2ccccc2cc1O)c1ccccn1 | 6.11 µM |
| O=C(Nc1nc(-c2ccccn2)cs1)c1ccc(Cl)s1 | 6.89 µM |
| O=C(Nc1nnc(-c2ccc3c(c2)CCCC3)o1)c1ccccc1 | 17.6 µM |
| Oc1c(CN2CCc3ccccc3C2)cc(Cl)c2cccnc12 | 1.57 µM |
